Results as given in ChEMBL document CHEMBL1152917, “Benzothiophene piperazine and piperidine urea inhibitors of fatty acid amide hydrolase (FAAH)” (2009).
Active and inactive are the calls of the source.

Experiments:
Rattus norvegicus [1] = assay: Antihyperalgesic activity in complete Freund's adjuvant-induced rat inflammatory pain model assessed as reduction in mechanical allodynia after 4 hrs postdosing; assay type: functional
Summary of the method: (§1)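 Rat CFA inflammatory pain model: complete Freund's adjuvant injected subcutaneously into hind paw plantar surface; testing at day 5 post-injection. Compound given ip at 3, 10 and 30 mg/kg; naproxen 10 mg/kg ip as reference. Mechanical paw weight threshold measured 4 h after dosing, compared with vehicle group; n = 8 rats/group.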

[2] = target: T1, Fatty-acid amide hydrolase 1 (Mus musculus) (UniProt O08914); assay: Inhibition of histidine6-tagged FAAH from mouse liver proteomes at 10 to 100 uM
T1 sequence (whole entry): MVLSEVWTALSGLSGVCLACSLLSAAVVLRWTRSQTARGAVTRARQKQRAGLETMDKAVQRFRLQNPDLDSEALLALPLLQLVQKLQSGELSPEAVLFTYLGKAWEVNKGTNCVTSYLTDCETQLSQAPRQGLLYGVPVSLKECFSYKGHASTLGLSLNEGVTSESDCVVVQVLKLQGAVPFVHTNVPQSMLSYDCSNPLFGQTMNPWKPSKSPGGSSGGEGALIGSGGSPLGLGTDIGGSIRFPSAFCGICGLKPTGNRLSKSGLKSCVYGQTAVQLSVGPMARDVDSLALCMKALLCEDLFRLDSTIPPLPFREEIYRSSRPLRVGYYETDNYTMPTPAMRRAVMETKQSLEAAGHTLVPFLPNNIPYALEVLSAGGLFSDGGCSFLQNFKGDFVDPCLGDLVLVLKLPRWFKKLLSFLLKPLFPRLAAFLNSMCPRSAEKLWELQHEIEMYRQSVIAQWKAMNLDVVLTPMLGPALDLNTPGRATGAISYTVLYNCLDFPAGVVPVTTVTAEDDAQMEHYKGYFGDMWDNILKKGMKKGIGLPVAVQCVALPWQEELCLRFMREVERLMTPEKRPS
Summary of the method: (§2)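 Competitive activity-based protein profiling with FP probe labeling of serine hydrolases. Proteomes used: soluble mouse liver, mouse kidney, human liver and human heart, plus human brain membrane. Compounds tested at 100 μM, reference at 10 and 100 μM. Inhibited bands were read by gel; FAAH and off-target labeling were judged by band loss.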

[3] = target: T2, Fatty-acid amide hydrolase 1 (Rattus norvegicus) (UniProt P97612); assay: Ratio of Kinact to Ki for histidine6-tagged rat FAAH
T2 sequence (whole entry): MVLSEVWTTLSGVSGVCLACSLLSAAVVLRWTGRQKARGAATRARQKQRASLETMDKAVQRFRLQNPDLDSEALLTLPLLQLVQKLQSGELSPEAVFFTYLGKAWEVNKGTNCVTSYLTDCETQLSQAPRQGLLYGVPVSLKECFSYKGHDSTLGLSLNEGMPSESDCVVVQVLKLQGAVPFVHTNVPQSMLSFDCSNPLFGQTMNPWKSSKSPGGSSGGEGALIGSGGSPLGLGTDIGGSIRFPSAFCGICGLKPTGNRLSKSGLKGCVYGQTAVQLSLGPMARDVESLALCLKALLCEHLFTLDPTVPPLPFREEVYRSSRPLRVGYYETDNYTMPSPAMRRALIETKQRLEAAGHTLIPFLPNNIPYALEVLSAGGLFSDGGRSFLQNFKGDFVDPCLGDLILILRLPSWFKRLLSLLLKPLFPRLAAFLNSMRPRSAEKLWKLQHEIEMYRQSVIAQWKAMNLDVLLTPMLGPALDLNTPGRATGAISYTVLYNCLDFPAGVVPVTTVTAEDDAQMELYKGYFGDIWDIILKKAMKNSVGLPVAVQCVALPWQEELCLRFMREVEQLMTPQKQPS
Summary of the method: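 Rat FAAH construct: aa 30–579, N-terminal transmembrane-deleted, N-terminal His6 tag, E. coli-expressed and purified to >95% purity. Activity read by a GDH-coupled enzyme assay in 384-well plates. Second-order kinact/Ki was derived from the linear slope of kobs versus [I], correcting with (1+[S]/Km).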

Rattus norvegicus [4] = assay: Antihyperalgesic activity in complete Freund's adjuvant-induced rat inflammatory pain model assessed as reduction in mechanical allodynia at 10 mg/kg, ip; assay type: functional, organism-based; parameters: dose 10 mg/kg; summary of the method: as §1
[5] = target: T3, Fatty-acid amide hydrolase 1 (Homo sapiens) (UniProt O00519); assay: Ratio of Kinact to Ki for histidine6-tagged human FAAH
T3 sequence (whole entry): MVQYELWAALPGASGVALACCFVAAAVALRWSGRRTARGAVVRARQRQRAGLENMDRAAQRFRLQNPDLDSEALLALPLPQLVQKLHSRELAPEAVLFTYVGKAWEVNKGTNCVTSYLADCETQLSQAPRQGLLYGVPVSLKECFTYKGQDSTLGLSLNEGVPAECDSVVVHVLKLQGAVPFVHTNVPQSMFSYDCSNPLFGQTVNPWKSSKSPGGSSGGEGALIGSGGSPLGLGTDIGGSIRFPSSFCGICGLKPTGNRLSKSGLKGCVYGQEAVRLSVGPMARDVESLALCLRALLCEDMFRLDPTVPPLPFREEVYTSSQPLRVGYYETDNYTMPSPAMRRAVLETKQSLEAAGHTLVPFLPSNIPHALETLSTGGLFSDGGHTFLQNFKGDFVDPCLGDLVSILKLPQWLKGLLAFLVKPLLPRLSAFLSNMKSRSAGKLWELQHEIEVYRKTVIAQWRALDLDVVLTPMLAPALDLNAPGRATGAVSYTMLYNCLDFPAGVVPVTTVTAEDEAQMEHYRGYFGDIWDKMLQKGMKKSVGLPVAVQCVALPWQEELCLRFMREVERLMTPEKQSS
Summary of the method: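 Human FAAH construct: aa 32–579, N-terminal transmembrane-deleted, N-terminal His6 tag, expressed in E. coli and purified to >95% by SDS–PAGE. Potency measured as kinact/Ki in a GDH-coupled FAAH assay in 384-well format. kobs was plotted against [I]; kinact/Ki came from the slope kinact/[Ki(1+[S]/Km)].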

[6] = target: T1, Fatty-acid amide hydrolase 1 (Mus musculus); assay: Inhibition of histidine6-tagged FAAH from mouse kidney proteomes at 10 to 100 uM; assay type: tissue-based; summary of the method: as §2
[7] = target: T3, Fatty-acid amide hydrolase 1 (Homo sapiens); assay: Inhibition of histidine6-tagged FAAH from human heart proteomes at 10 to 100 uM; summary of the method: as §2
[8] = target: T3, Fatty-acid amide hydrolase 1 (Homo sapiens); assay: Inhibition of histidine6-tagged FAAH from human brain proteomes at 10 to 100 uM; summary of the method: as §2
[9] = target: T3, Fatty-acid amide hydrolase 1 (Homo sapiens); assay: Inhibition of histidine6-tagged FAAH from human liver proteomes at 10 to 100 uM; summary of the method: as §2

inhibition [2]	Ratio [3]	Ratio [5]	inhibition [6]	inhibition [7]	inhibition [8]	inhibition [9]	SMILES	Activity (Rattus norvegicus [1])	minimal effective dose (Rattus norvegicus [1]; read-out: MED)	Activity (Rattus norvegicus [4])
Active	1060 M⁻¹ s⁻¹	< 10 M⁻¹ s⁻¹	Active	Active	Active	Active	COc1ccc(NC(=O)N2CCN(Cc3sc4ccccc4c3C)CC2)cn1	Dose-dependent effect	10 mg/kg	Active
Active	729 M⁻¹ s⁻¹	4470 M⁻¹ s⁻¹	Active	Active	Active	Active	Cc1c(CC2CCN(C(=O)Nc3cccnc3)CC2)sc2ccc(F)cc12	–	–	–
